This is an account of results in ChEMBL document CHEMBL3098043, “New insights into molecular recognition of 1,1-bisphosphonic acids by farnesyl diphosphate synthase” (Bioorg Med Chem, 2014).

A short description of data set [1]: Cytotoxicity against hTerT cells. In kind it is cell-based. Particulars: human. An outline of the steps:
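Toxicity toward hTerT host cells was judged by visual inspection during the tachyzoite growth assay. Cells were in DMEM-HG with 1% FBS at 37 °C, 5% CO2.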

Data set [2] in a line: […]. On the set-up: species or system Trypanosoma cruzi.
Data set [3] has as its system Trypanosoma cruzi. Nature of the data set: Antimicrobial activity against Trypanosoma cruzi CL amastigotes infected in african green monkey Vero cells at 10 uM measured on day 3 by fluorescence assay. In kind it is functional. As to conditions: 72 h. In outline:
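Vero host cells, gamma-irradiated (2,000 Rads), seeded at 3.4×10^4/well in RPMI with 10% FBS and incubated overnight at 35 °C, 7% CO2. […] Compounds were added in RPMI, in quadruplicate, with no-parasite background and no-drug controls. Fluorescence was read at day 3 post-infection.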

Data set [4] concerns the target T1, Farnesyl diphosphate synthase (Toxoplasma gondii, UniProt Q197X6).
T1 sequence (Q197X6 whole entry): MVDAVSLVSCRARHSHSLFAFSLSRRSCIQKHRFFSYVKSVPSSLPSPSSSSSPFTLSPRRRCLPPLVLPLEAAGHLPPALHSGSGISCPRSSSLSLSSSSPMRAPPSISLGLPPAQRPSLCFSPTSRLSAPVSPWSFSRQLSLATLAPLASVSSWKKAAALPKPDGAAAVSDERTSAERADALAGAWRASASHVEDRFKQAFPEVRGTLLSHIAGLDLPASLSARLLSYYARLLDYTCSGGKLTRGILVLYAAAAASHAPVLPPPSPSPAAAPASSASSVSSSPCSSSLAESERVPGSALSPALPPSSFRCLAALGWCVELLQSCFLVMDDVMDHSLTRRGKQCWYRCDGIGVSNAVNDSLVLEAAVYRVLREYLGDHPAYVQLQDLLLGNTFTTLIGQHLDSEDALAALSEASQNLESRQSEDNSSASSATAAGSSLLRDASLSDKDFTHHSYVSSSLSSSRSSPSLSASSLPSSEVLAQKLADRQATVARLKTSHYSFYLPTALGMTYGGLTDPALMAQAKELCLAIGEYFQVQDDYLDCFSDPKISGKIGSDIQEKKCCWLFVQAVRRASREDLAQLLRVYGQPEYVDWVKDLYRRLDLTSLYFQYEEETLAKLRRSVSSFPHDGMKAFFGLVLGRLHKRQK
Kind of data set: Inhibition of Toxoplasma gondii FPPS.

The subject of data set [5] is Vero. Nature of the data set: Cytotoxicity against african green monkey Vero cells at 25 uM. It counts as cell-based. As to conditions: chlorocebus sabaeus. An outline of the steps:
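Host-cell toxicity toward irradiated, T. cruzi-infected Vero cells was judged by visual inspection during the amastigote assay. Drugs went up to 25 μM in RPMI with 10% FBS at 35 °C, 7% CO2, over 3 days.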

Data set [6] deals with Toxoplasma gondii. Kind of data set: Antimicrobial activity against Toxoplasma gondii tachyzoites expressing red fluorescence protein infected in hTerT cells at 10 uM measured daily by fluorescence assay. In kind it is functional.
For data set [7], the system named is Toxoplasma gondii. Kind of data set: Antimicrobial activity against Toxoplasma gondii tachyzoites expressing red fluorescence protein infected in hTerT cells measured daily by fluorescence assay. Particulars: read-out: ED50 (the source's name). In kind it is functional. In outline: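 Tachyzoites expressing red fluorescent protein, maintained in hTerT cells in DMEM-HG with 1% FBS, 2 mM glutamine, 1 mM pyruvate, 37 °C, 5% CO2. Confluent hTerT monolayers infected with 10^4 filtered, needle-passed tachyzoites/well. Drugs serially diluted in the same medium. Fluorescence read daily from the bottom (ex 510, em 540 nm).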

In data set [8] the test system is Trypanosoma cruzi. Kind of data set: Antimicrobial activity against Trypanosoma cruzi CL amastigotes infected in african green monkey Vero cells measured on day 3 by fluorescence assay. As to conditions: 72 h, read-out: ED50 (the source's name). It counts as functional. In outline: (§1)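 Vero cells were gamma-irradiated (2,000 Rads), seeded at 3.4×10^4/well in RPMI with 10% FBS, and incubated overnight at 35 °C, 7% CO2. […] Compounds were given in serial dilutions (1.56–25 μM), each in quadruplicate, with benznidazole (0.39–6.25 μM) as reference. Fluorescence was read on day 3 post-infection, and IC50 was obtained by non-linear regression.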

In data set [9] the test system is Trypanosoma cruzi. Nature of the data set: Antimicrobial activity against Trypanosoma cruzi. As to conditions: read-out: ED50 (the source's name). In kind it is functional.
In data set [10] the test system is Trypanosoma cruzi. Kind of data set: Antimicrobial activity against Trypanosoma cruzi amastigotes. It counts as functional. As to conditions: read-out: ED50 (the source's name). In outline:
as §1

In data set [11] the test system is Trypanosoma cruzi. Nature of the data set: Ratio of compound activity to WC-9 activity for Trypanosoma cruzi amastigotes. It counts as functional.
Data set [12] concerns Vero. Kind of data set: Cytotoxicity against african green monkey Vero cells at 10 uM. Particulars: chlorocebus sabaeus. It counts as cell-based.

Some results are limits rather than exact numbers.

On to `CCCCCCCCCCNCC(O)(P(=O)(O)O)P(=O)(O)O`, for which the Activity entry (in [1]; in the data set with Vero [5]) was “Non-toxic” each time. In addition, the IC50 (usually the concentration at which inhibition is half-maximal) in data set [2] was more than 10 µM; in [4] it was 0.125 µM. The inhibition – broadly, the relative decrease from the control value, in per cent – at 10 µM with Trypanosoma cruzi [3] is 42%; with Toxoplasma gondii [6], 14.9%.

Regarding `CCCCCCCNCC(O)(P(=O)(O)O)P(=O)(O)O`, the EC50 in the data set on Toxoplasma gondii [7] is not below 10 µM; with Trypanosoma cruzi [8], more than 20 µM. The Activity result (in data set [1]; in the data set on Vero [5]) was “Non-toxic” in each case. The same molecule displayed a 50% inhibitory concentration (IC50) in [2] of more than 10 µM.

`CCCCCCCCCC(F)(P(=O)(O)O)P(=O)(O)O` registered an IC50 in data set [4] of 0.06 µM.

Regarding `O=P(O)(O)C(O)(Cc1cccnc1)P(=O)(O)O` [RISEDRONIC ACID], the EC50 in the data set on Toxoplasma gondii [7] turned out to be 2.4 µM.

Take `O=C(Cn1ccnc1[N+](=O)[O-])NCc1ccccc1` [BENZNIDAZOLE]: the EC50 with Trypanosoma cruzi [9] is 2.77 µM; with Trypanosoma cruzi [8], 1.44 µM.

Consider `CCCCCCNCC(O)(P(=O)(O)O)P(=O)(O)O`, for which the values for the EC50 in the data set on Toxoplasma gondii [7] and in the data set with Trypanosoma cruzi [8] were 4.68 µM and more than 20 µM, respectively. Moreover, the Activity entry (in [1]; in the data set on Vero [5]) was “Non-toxic” each time. Besides, the concentration for half-maximal inhibition (IC50) is more than 10 µM in [2] and 0.051 µM in data set [4].

On to `CCCCCNCC(O)(P(=O)(O)O)P(=O)(O)O`, for which the EC50 with Toxoplasma gondii [7] is more than 10 µM; with Trypanosoma cruzi [8], more than 20 µM. Also, the Activity entry (in data set [1]; in the data set on Vero [5]) was “Non-toxic” each time. Also, the 50% inhibitory concentration (IC50) in data set [2] was more than 10 µM; in data set [4], 0.067 µM.

For the molecule `CCCCCCCCCCCCNCC(P(=O)(O)O)P(=O)(O)O`, the EC50 with Trypanosoma cruzi [9] is 0.67 µM.

On to `CCCCCCNCC(P(=O)(O)O)P(=O)(O)O`, for which, in the data set with Trypanosoma cruzi [10], the EC50 was determined as 0.84 µM. Moreover, the Ratio in the data set on Trypanosoma cruzi [11] turned out to be 15.

In turn, `CCCCCCCCC(F)(P(=O)(O)O)P(=O)(O)O` gave a half-inhibitory concentration (IC50) in data set [4] of 0.035 µM.

Take `CCCCCCCCNCC(O)(P(=O)(O)O)P(=O)(O)O`: the EC50 with Toxoplasma gondii [7] worked out at 2 µM. Also, the Activity entry with Vero [12] is listed as “Toxic”; in data set [1] it was “Non-toxic”; in the data set on Vero [5], “Non-toxic”. Besides, the IC50 in data set [2] was more than 10 µM; in [4], 0.039 µM. Further, in the data set with Trypanosoma cruzi [3], the inhibition at 10 µM amounted to 46%.
